Published values of several laboratories.
Protocols differ between the studies behind these lines.
Target: Discoidin domain-containing receptor 2 (DDR2, Homo sapiens, UniProt Q16832)

Structure (SMILES) | read-out | action | technique | concentration | measurement | value
Cc1cc(NC(=O)c2cccc(S(F)(F)(F)(F)F)c2)cc(-n2ccn3nc(-c4cccnc4)cc23)c1 | cell-free assay | – | competition with immobilised ligand | 1 µM | remaining binding | 18.2%
Cc1[nH]c(/C=C2\C(=O)Nc3ccc(F)cc32)c(C)c1C(=O)N[C@H]1CCN(C(=O)N(C)C)C1 | enzyme activity | inhibitor | – | 0.1 µM | remaining activity | 113%
O=C(NCc1ncc(C(F)(F)F)cc1Cl)c1ccc2c(c1)C1(CCS(=O)(=O)CC1)[C@H](C1CC1)N2S(=O)(=O)c1ccc(F)cc1 | cell-free assay | – | competition with immobilised ligand | 1 µM | remaining binding | 78%
Cc1cc(NC(=O)c2cccc3cc(-c4cccc5[nH]nc(N)c45)ccc23)ccc1F | enzyme activity | inhibitor | – | 0.1 µM | activity vs control | 60%
CCN(CC)CCNC(=O)c1c(C)[nH]c(/C=C2\C(=O)Nc3ccc(F)cc32)c1C | enzyme activity | inhibitor | – | 1 µM | remaining activity | 103%
O=C1Nc2ccc(Cl)cc2C1=Cc1cc(Cl)c(O)c(Cl)c1 | cell-free assay | – | – | 0.5 µM | remaining signal | 85.8%
FC(F)(F)c1ccc2c(c1)nc(-c1cccnc1)n2C1CC1 | cell-free assay | – | competition with immobilised ligand | 1 µM | remaining binding | 100%
O=C(Nc1cnn(-c2csc(C(=O)NC3COC3)c2)c1)Nc1c(F)cccc1Cl | enzyme activity | inhibitor | – | 5 µM | remaining activity | 96.6%
CN(C)c1ncnc(-c2ccc3nc(Nc4cc(CN5CCN(C(=O)CC(F)(F)F)CC5)ccn4)[nH]c3c2)c1Cl | cell-free assay | – | competition with immobilised ligand | 1 µM | remaining binding | 71%
N#CCCc1ccc2c(c1)-c1[nH]c3ccc([N+](=O)[O-])cc3c1CC(=O)N2 | cell-free assay | – | – | 0.5 µM | remaining signal | 105%
C=CC(=O)Nc1cc(Nc2nccc(Nc3cc(Cl)c(F)cc3C(C)(C)O)n2)c(OC)cc1N1CC[C@@H](N(C)C)C1 | enzyme activity | inhibitor | – | 1 µM | inhibition | 1%
COc1cc(Nc2cnc(C#N)c(O[C@H](C)CN(C)C)n2)ncc1-c1cnn(C)c1 | enzyme activity | inhibitor | radiometric | 1 µM | remaining activity | 95%
CCCOc1ccc(OC)c(F)c1C(=O)c1ccc(C(=O)N[C@@H]2CNC[C@H]2NC(=O)c2ccc3[nH]ncc3c2)cc1 | enzyme activity | inhibitor | – | 10 µM | remaining activity | 103%
CNC(=O)Nc1ccc2c(c1)CC[C@@]21OC(=O)N(CC(=O)N(Cc2ccc(F)cc2)[C@@H](C)C(F)(F)F)C1=O | cell-free assay | – | competition with immobilised ligand | 1 µM | remaining binding | 75%
COc1cc(/C=C/C(=O)CC(=O)/C=C/c2ccc(O)c(OC)c2)ccc1O | enzyme activity | inhibitor | – | 1 µM | activity vs control | 109%
CCN(CC)CCNC(=O)c1c(C)[nH]c(/C=C2\C(=O)Nc3ccc(F)cc32)c1C | enzyme activity | inhibitor | – | 0.3 µM | inhibition | -8%
